Drawing on ChEMBL document CHEMBL1125831, “Synthesis and quantitative structure-activity relationship analysis of 2-(aryl or heteroaryl)quinolin-4-amines, a new class of anti-HIV-1 agents” (J Med Chem, 1991), this text covers MTC and EC50 for 38 compounds.

What is called EC50 is the concentration that produces a half-maximal response.

The structures appear in SMILES notation.

Series [1] in a line: In vitro toxicity on uninfected Phytohemagglutininin stimulated human PBM cell. Format: cell-based. An outline of the steps: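 Human PBM cells stimulated with phytohemagglutinin and left uninfected. Cell toxicity reported as minimum toxic concentration (MTC).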
Series [2] relates to Human immunodeficiency virus 1. The series can be described thus: In vitro antiviral activity in Phytohemagglutininin stimulated human PBM cells infected with HIV-1 (strain LAV-1). The format is functional, organism-based. Particulars: Human immunodeficiency virus 1, PBMC. Summed up: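 […] human PBM cells stimulated with phytohemagglutinin, then infected with HIV-1 strain LAV-1. Antiviral activity reported as median effective concentration (EC50).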

In series [1], `CC1CCCCN1c1cc(-c2ccccn2)nc2ccccc12` (stereo not given) returned an MTC of 100 µM. For the same compound, the EC50 in series [2] came out at 4.24 µM.

As for `CN(C)CCNc1cc(-c2cccs2)nc2ccccc12`, in series [1], the MTC was found to be 10 µM. In series [2], this compound returned an EC50 of 0.57 µM.

`CC(C)Nc1cc(-c2ccccc2)nc2ccccc12` yielded an MTC in series [1] of over 100 µM. The same compound had an EC50 in series [2] of 100 µM.

`CN1CCN(c2cc(-c3ccco3)nc3ccccc23)CC1`: the EC50 in series [2] worked out at 15.8 µM.

The compound `CN(C)CCNc1cc(-c2ccc(F)cc2)nc2ccccc12` had an MTC in series [1] of 100 µM. In series [2], this compound registered an EC50 of 13.2 µM.

As for `CC1CCCN(c2cc(-c3ccccc3)nc3ccccc23)C1` (stereo not given), in series [1], the MTC was determined as 100 µM. In addition, the EC50 in series [2] was 16.7 µM.

Regarding `CN(C)CCNc1cc(-c2ccc(Br)cc2)nc2ccccc12`, the MTC in series [1] came to 100 µM. For the same compound, the EC50 in series [2] stood at 44.2 µM.

In series [2], `CN(C)CCNc1cc(-c2ccc(Cl)cc2)nc2ccccc12` showed an EC50 of 100 µM.

As for `CN(C)CCNc1cc(-c2ccccn2)nc2ccccc12`, in series [1], the MTC worked out at 100 µM. For the same compound, the EC50 in series [2] was determined as 1.35 µM.

On to `c1ccc(-c2cc(N3CCSCC3)c3ccccc3n2)nc1`, for which a half-maximal response in series [2] (EC50) required 2.81 µM.

Regarding `CN(C)CCNc1cc(-c2cccnc2)nc2ccccc12`, the MTC in series [1] was over 100 µM. The compound further gave an EC50 in series [2] of 1.51 µM.

In turn, `COc1ccc(-c2cc(NCCN(C)C)c3ccccc3n2)cc1` came in with an MTC in series [1] of 10 µM. The compound also returned an EC50 in series [2] of 10.4 µM.

Compound `Cc1ccc(-c2cc(NCCN(C)C)c3ccccc3n2)cc1` came in with an MTC in series [1] of 10 µM. In series [2], this compound displayed an EC50 of 4.47 µM.

`CC1CCN(c2cc(-c3ccccn3)nc3ccccc23)CC1`: in series [1], the MTC came out at 100 µM. In addition, the EC50 in series [2] turned out to be 4.08 µM.

Take `CCN(CCN(C)C)c1cc(-c2cccnc2)nc2ccccc12`: in series [1], the MTC was 100 µM. In series [2], this compound showed an EC50 of 24.2 µM.

On to `CCN(CCN(C)C)c1cc(-c2ccncc2)nc2ccccc12`, for which the MTC in series [1] turned out to be 100 µM. In addition, in series [2], the EC50 came out at 100 µM.

For the compound `Nc1cc(-c2ccccc2)nc2ccccc12`, the EC50 in series [2] came to 25.7 µM.

For `CN1CCN(c2cc(-c3cccs3)nc3ccccc23)CC1`, a half-maximal response in series [2] (EC50) required 9.07 µM.

In series [2], `c1ccc(-c2cc(N3CCOCC3)c3ccccc3n2)nc1` returned a half-maximal effective concentration (EC50) of 18.5 µM. Against the preceding compound, the EC50 is about 2-fold higher.

`CCN(CCN(C)C)c1cc(-c2ccccn2)nc2ccccc12` displayed an EC50 in series [2] of 13.2 µM. The EC50 values of the last two compounds are within 1.5-fold of each other.

In series [1], `CCN(CCN(C)C)c1cc(-c2cccs2)nc2ccccc12` gave an MTC of 100 µM. In series [2], this compound had an EC50 of 32.4 µM.

In turn, `c1cncc(-c2cc(N3CCCCC3)c3ccccc3n2)c1` came in with an MTC in series [1] of 100 µM. In series [2], this compound came in with an EC50 of 20 µM.

Consider `CC(C)(C)Nc1cc(-c2ccccc2)nc2ccccc12`, for which the response in series [2] was half-maximal at 100 µM (EC50).

Consider `CN(C)CCNc1cc(-c2ccco2)nc2ccccc12`, for which, in series [1], the MTC was over 1 µM. Moreover, the EC50 in series [2] stood at 0.91 µM.

In turn, `CN1CCN(c2cc(-c3cccnc3)nc3ccccc23)CC1` came in with an MTC in series [1] of over 100 µM. In addition, in series [2], the response was half-maximal at 1 µM (EC50).

The compound `CN1CCN(c2cc(-c3ccccc3)nc3ccccc23)CC1` returned an MTC in series [1] of 100 µM. The same compound had an EC50 in series [2] of 13.2 µM.

The compound `CN1CCN(c2cc(-c3ccccn3)nc3ccccc23)CC1` returned an EC50 in series [2] of 5.51 µM. This counts as single-digit micromolar.

`Nc1cc(-c2cccs2)nc2ccccc12` gave an MTC in series [1] of 10 µM. This compound also registered an EC50 in series [2] of 34.3 µM.

The compound `CCN(CCN(C)C)c1cc(-c2ccccc2)nc2ccccc12` had an EC50 in series [2] of 34.8 µM.

In turn, `Nc1cc(-c2ccccn2)nc2ccccc12` had an MTC in series [1] of 100 µM. A half-maximal response in series [2] (EC50) required 8.56 µM.

As to `CN1CCN(c2cc(-c3ccncc3)nc3ccccc23)CC1`, the EC50 in series [2] was 68.2 µM. That is a double-digit micromolar value.

As to `CN(C)CCNc1cc(-c2ccncc2)nc2ccccc12`, the MTC in series [1] was determined as 100 µM. Also, the EC50 in series [2] came out at 36.9 µM.

In turn, `CC1CCCCN1c1cc(-c2ccccc2)nc2ccccc12` (stereo not given) came in with an MTC in series [1] of 100 µM. The 50% effective concentration (EC50) in series [2] was determined as 26.4 µM.

Turning to `c1cncc(-c2cc(N3CCCC3)c3ccccc3n2)c1`, in series [1], the MTC worked out at 100 µM. The same compound gave an EC50 in series [2] of 33.7 µM.

For `CC1CCCN(c2cc(-c3ccccn3)nc3ccccc23)C1` (stereo not given), the MTC in series [1] came out at 100 µM. The compound further had a 50% effective concentration (EC50) in series [2] of 4.86 µM.

In series [1], `Nc1cc(-c2cccnc2)nc2ccccc12` yielded an MTC of 85.7 µM. In addition, in series [2], the EC50 was 1 µM.

As for `CN(C)CCNc1cc(-c2ccccc2)nc2ccccc12`, the MTC in series [1] stood at 100 µM. Besides, the response in series [2] was half-maximal at 10 µM (EC50).

In series [1], `CC(C)CNc1cc(-c2ccccc2)nc2ccccc12` registered an MTC of 100 µM. This compound had an EC50 in series [2] of 50.6 µM.
